According to ChEMBL document CHEMBL1148910, “A coumarin from Mallotus resinosus that mediates DNA cleavage” (J Nat Prod, 2004):
Active and inactive are the calls of the source. No cut-off for these calls is given here.

Columns and labels:
Escherichia coli [1] = assay: Induction of strand scission in pBR322 DNA assessed as conversion from supercoiled form to nicked form at 250 uM after 60 mins by agarose gel electrophoresis in presence of Cu2+
Method in brief: (§1)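 Supercoiled pBR322 plasmid DNA (500 ng) was incubated with 20 µM Cu2+ and test compound (in DMSO, final ≤5%) in 25 µL of 10 mM Tris-HCl, pH 8.0, at 37 °C for 60 min. Controls were DNA alone and DNA + Cu2+. Products were run on a 1.0% agarose gel with 0.7 µg/mL ethidium bromide in TBE, pH 8.3, at 110-120 V for 2-3 h, then imaged under UV. Read-out was % form II (nicked) DNA.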

Escherichia coli [2] = assay: Induction of strand scission in pBR322 DNA assessed as conversion from supercoiled form to nicked form at 1000 uM after 60 mins by agarose gel electrophoresis in presence of Cu2+; method in brief: as §1
Escherichia coli [3] = assay: Induction of strand scission in pBR322 DNA assessed as conversion from supercoiled form to nicked form at 500 uM after 60 mins by agarose gel electrophoresis in presence of Cu2+; method in brief: as §1
Escherichia coli [4] = assay: Induction of strand scission in supercoiled pBR322 DNA by agarose gel electrophoresis in presence of Cu2+; method in brief: as §1
Escherichia coli [5] = assay: Induction of strand scission in pBR322 DNA assessed as conversion from supercoiled form to nicked form at 1000 uM after 60 mins by agarose gel electrophoresis in absence of Cu2+
Method in brief: (§2)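 No Cu2+ was added. Supercoiled pBR322 DNA (500 ng) was incubated with test compound (in DMSO, final ≤5%) in 25 µL of 10 mM Tris-HCl, pH 8.0, at 37 °C for 60 min, with DNA alone as the blank. Products were separated on a 1.0% agarose gel with ethidium bromide in TBE at 110-120 V for 2-3 h and photographed under UV. Read-out was % nicked (form II) DNA.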

Escherichia coli [6] = assay: Induction of strand scission in supercoiled pBR322 DNA by agarose gel electrophoresis in absence of added metal ion
Escherichia coli [7] = assay: Induction of strand scission in supercoiled pBR322 DNA by agarose gel electrophoresis in presence of Fe2+
Escherichia coli [8] = assay: Induction of strand scission in supercoiled pBR322 DNA by agarose gel electrophoresis in presence of Cu2+ and alkali
Escherichia coli [9] = assay: Induction of strand scission in pBR322 DNA assessed as conversion from supercoiled form to nicked form at 100 uM after 60 mins by agarose gel electrophoresis in presence of Cu2+; method in brief: as §1
Escherichia coli [10] = assay: Induction of strand scission in pBR322 DNA assessed as conversion from supercoiled form to nicked form at 250 uM after 60 mins by agarose gel electrophoresis in absence of Cu2+; method in brief: as §2
Escherichia coli [11] = assay: Induction of strand scission in pBR322 DNA assessed as conversion from supercoiled form to nicked form at 50 uM after 60 mins by agarose gel electrophoresis in presence of Cu2+; method in brief: as §1

Work on `COc1cc2ccc(=O)oc2cc1O` yielded an Activity (Escherichia coli [1]) of 15%, an Activity (Escherichia coli [2]) of 36% and an Activity (Escherichia coli [3]) of 22%. For the same compound, the Activity (Escherichia coli [4]) was “Dose-dependent effect”, the Activity (Escherichia coli [5]) was 3% and the Activity (Escherichia coli [6]) was “inactive”. The Activity (Escherichia coli [7]) was “inactive” and the Activity (Escherichia coli [8]) was “inactive”.
`O=c1ccc2cc(O)c(O)cc2o1` was tested, and the Activity (Escherichia coli [1]) was 76%, the Activity (Escherichia coli [9]) was 64% and the Activity (Escherichia coli [4]) was “Dose-dependent effect”. The Activity (Escherichia coli [10]) was 2%, the Activity (Escherichia coli [11]) was 55% and the Activity (Escherichia coli [6]) was “inactive”. For the same compound, the Activity (Escherichia coli [7]) was “inactive”.
In the case of `COc1cc2oc(=O)ccc2cc1O`, the Activity (Escherichia coli [1]) is reported as 14%, the Activity (Escherichia coli [2]) is reported as 42% and the Activity (Escherichia coli [3]) is reported as 26%. For the same compound, the Activity (Escherichia coli [4]) was “Dose-dependent effect”, the Activity (Escherichia coli [5]) was 2% and the Activity (Escherichia coli [6]) was “inactive”. For the same compound, the Activity (Escherichia coli [7]) was “inactive”.
